Screening data deposited in PubChem by Johns Hopkins Ion Channel Center.
KCNQ1 act – human KCNQ1 channel potentiation or activation; P51787; CHO-K1 KCNQ1, thallium flux FluxOR fluorescence; active compounds read high; B-score at 10 µM; 310,000 compounds, 0.35% hits;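 active means fluorescence ratio B-score, a plate-corrected score, at least three library SD, with initial intensity B-score within 5 SD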
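Medium – assay buffer, equal DMSO in all wells · Material – CHO-K1 cell line with stable KCNQ1 potassium channel expression · Signal – kinetic FluxOR thallium fluorescence, 10-s 1-Hz baseline, 110-s post-stimulus read · Compound – single concentration per compound, DMSO matched to controls · Schedule – 37 °C overnight plating, 90-min dark dye load, 20-min compound pretreatment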
KCNQ1 block – inhibitors of human KCNQ1 potassium channel | B-score at 10 µM | AID 2642 | 310,000 compounds, 1.3% hits | CHO-K1 KCNQ1, FluxOR thallium flux fluorescence; active compounds read high | P51787;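 active means compounds whose thallium flux B-score, printed positive for inhibition, exceeds three library SD while starting fluorescence stays within three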;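 further: channel opened by potassium depolarization with thallium stimulus after 20 min compound exposure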
KCNK9 inh – inhibitors of human KCNK9 two-pore domain potassium channel. Q9NPC2. HEK293 KCNK9, FluxOR thallium flux fluorescence; active compounds read low. B-score at 10 µM. 310,000 compounds, 1.2% hits. AID 488922;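 active means ratio B-score over 3 SD below the library mean, with starting fluorescence within 5 SD of its mean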;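 further: negative B-score means less thallium flux so channel inhibition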
hERG protect – compounds protecting human hERG from proarrhythmic drug block. CHO-hERG, FluxOR thallium flux, dofetilide IC70 present. Q12809. AID 1511. activation (rescue from dofetilide block), less the hit threshold, % at 10 µM. 310,000 compounds, 0.51% hits;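 active means activation above the mean of controls blocked by dofetilide plus 5 SD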;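 further: thallium influx through hERG after potassium depolarization seen as dye fluorescence rise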
KCNK3 inh – human KCNK3 channel inhibition, primary screen; CHO-KCNK3 thallium flux, FluxOR fluorescence; active compounds read low; B-score at 10 µM; 340,000 compounds, 0.84% hits; AID 602410;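 active means B-score under library mean minus 4 SD, starting fluorescence ratio at most library mean plus 5 SD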;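 further: more negative B-score means stronger inhibition of thallium flux through KCNK3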
Target sequence (O14649 whole entry, looked up): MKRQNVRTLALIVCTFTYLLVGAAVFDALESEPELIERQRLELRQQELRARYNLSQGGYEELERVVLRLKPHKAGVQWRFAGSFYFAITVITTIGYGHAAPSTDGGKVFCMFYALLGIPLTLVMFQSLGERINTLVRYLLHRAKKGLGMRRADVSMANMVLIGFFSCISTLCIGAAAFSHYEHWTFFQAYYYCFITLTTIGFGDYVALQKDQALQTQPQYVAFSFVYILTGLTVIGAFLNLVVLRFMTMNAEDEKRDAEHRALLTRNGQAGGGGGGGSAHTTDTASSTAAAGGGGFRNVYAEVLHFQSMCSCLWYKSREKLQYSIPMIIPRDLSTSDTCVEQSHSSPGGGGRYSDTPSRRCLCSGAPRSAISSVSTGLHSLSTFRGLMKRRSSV
KCNK9 block conf – human KCNK9 inhibitor confirmation; shares compounds with KCNK9 inh; HEK293 KCNK9 cells, FluxOR thallium flux fluorescence; inhibition, % at 10 µM; 4,900 compounds, 43% hits; AID 492992;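 active means thallium signal inhibited by more than 5 SD of the compound-free buffer control wells, on both duplicate plates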
Kir2-1 spec – selectivity of KCNK9 modulators against mouse Kir2.1; shares compounds with KCNK9 inh; inhibition, % at 10 µM; 4,900 compounds, 4% hits; Kir2.1 cells, FluxOR thallium flux fluorescence;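 active means thallium signal drop more than 5 SD beyond the mean of the no-compound control wells, seen in both duplicate plates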;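 further: signal is fluorescence rise after thallium addition divided by baseline fluorescence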
HEK293 Tl ctr – second counter-screen for KCNK9 modulators: effect in non-induced cells | non-induced KCNK9-HEK293, FluxOR thallium flux | 4,900 compounds, 40% hits | AID 492997 | inhibition, % at 10 µM | shares compounds with KCNK9 inh;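 active means thallium signal drop beyond 5 SD of the untreated control mean, on both duplicate plates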
KCNK3 inh conf – human KCNK3 channel inhibition, confirmation assay | shares compounds with KCNK3 inh | CHO-KCNK3 thallium flux, FluxOR fluorescence; 0% buffer, 100% carvedilol maximal block | ratio percent of control, % at 10 µM | 2,400 compounds, 99% hits | AID 651638;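 active means ratio percent of control, averaged over triplicates, above buffer control mean plus 5 SD, cut at about 64% in these data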;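 further: ratio is the fluorescence rise from min to max over baseline after thallium stimulus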
KCNK3 uninduced – activity in cells without induced KCNK3 expression. shares compounds with KCNK3 inh. non-induced KCNK3 parental cells, FluxOR thallium flux; active compounds read low. thallium flux ratio (lower = more inhibition) at 10 µM. 2,400 compounds, 40% hits. AID 651747;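 active means thallium flux ratio, averaged over three wells, more than 5 SD below the buffer control mean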;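 further: host cells are CHO cells without KCNK3 induction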
Of the large screens only hits and unclear results are named; the others gave an inactive call (follow-up assays come after a bar, where shown). Hits are enriched below; roughly 3.1% of the tested compounds scored in any of these assays.

Cc1ccn(CCC(=O)N2CCCC(CCC(=O)N3CCN(c4ccccn4)CC3)C2)n1 (centres undefined)	none
COc1cc2nc(SCc3c(C)noc3C)n(CCC3=CCCCC3)c(=O)c2cc1OC	KCNK9 inh -14, KCNK3 inh -10 | KCNK9 block conf 28% | Kir2-1 spec 32% | HEK293 Tl ctr 32% | KCNK3 inh conf 125 | KCNK3 uninduced 0.14
CCCCN(C(=O)CCCc1nc2ccccc2s1)c1c(N)n(CC(C)C)c(=O)[nH]c1=O	none (no result: KCNQ1 act, KCNQ1 block, KCNK9 inh, hERG protect)
CC1CCCN(S(=O)(=O)c2ccc(S(=O)(=O)N3CCCC3)cc2)C1 (centres undefined)	none
CCCOc1ccccc1Cn1c(=O)oc2ccc(C)cc21	KCNQ1 act 16, KCNK9 inh -10, KCNK3 inh -8.7 | KCNK9 block conf 52% | Kir2-1 spec inactive | HEK293 Tl ctr 46% | KCNK3 inh conf 115 | KCNK3 uninduced inactive
CN(c1cccc(NC(=O)CN(c2ccc(Cl)c(Cl)c2)S(=O)(=O)c2ccccc2)c1)S(C)(=O)=O	none
COc1ccc(NC(=O)c2ccc(-c3ccc([N+](=O)[O-])cc3)o2)cc1OC	KCNK9 inh -16 | KCNK9 block conf 56% | Kir2-1 spec inactive | HEK293 Tl ctr 26%
COc1cccc(NC(=O)c2ccc(-c3ccc([N+](=O)[O-])cc3)o2)c1	none
CC(C)(C)Nc1nc(Nc2ccc([N+](=O)[O-])cc2)nc(NC(C)(C)C)n1	KCNQ1 block 8, KCNK9 inh -13, KCNK3 inh -11 | KCNK9 block conf 46% | Kir2-1 spec inactive | HEK293 Tl ctr 34% | KCNK3 inh conf 128 | KCNK3 uninduced 0.13
CCN1c2ccccc2-c2nc3ccccc3n2C1c1ccco1 (centres undefined)	KCNK9 inh -9.1, KCNK3 inh -9.2 | KCNK9 block conf 40% | Kir2-1 spec 28% | HEK293 Tl ctr 44% | KCNK3 inh conf 128 | KCNK3 uninduced 0.14
CCOC(=O)NC(N(O)c1cccc(Cl)c1)C(Cl)(Cl)Cl (centres undefined)	KCNK9 inh -13, KCNK3 inh -12 | KCNK9 block conf 54% | Kir2-1 spec inactive | HEK293 Tl ctr 28% | KCNK3 inh conf 112 | KCNK3 uninduced inactive
S=C(NCCc1ccccc1)N/N=C/c1ccccc1Cl	none | KCNK9 block conf inactive | Kir2-1 spec inactive | HEK293 Tl ctr inactive
CC(=O)N1c2ccccc2Sc2ccccc21	none
COC(=O)c1c(C(=O)OC)c(-c2ccc(Cl)c(Cl)c2)n2c1CCC2	KCNK9 inh -8.2 | KCNK9 block conf 32% | Kir2-1 spec inactive | HEK293 Tl ctr 32% | KCNK3 inh conf 92 | KCNK3 uninduced inactive
O=C(CCC(=O)c1ccc(Oc2ccccc2)cc1)Nc1ccc(Cl)cc1Cl	none | KCNK9 block conf inactive | Kir2-1 spec inactive | HEK293 Tl ctr inactive
CSc1ccccc1NC(=O)CSCc1ccc(C)cc1	none | KCNK9 block conf inactive | Kir2-1 spec inactive | HEK293 Tl ctr inactive
CN(/N=C/c1cc(Cl)cc(Cl)c1O)c1c(Cl)cccc1[N+](=O)[O-]	KCNK9 inh -13, KCNK3 inh -11 | KCNK9 block conf 62% | Kir2-1 spec inactive | HEK293 Tl ctr 48% | KCNK3 inh conf 116 | KCNK3 uninduced 0.15
CCOC(=O)c1c(NC(=O)CSc2nnc(C)s2)sc2c1CCCCC2	KCNK9 inh -9.4, KCNK3 inh -9.8 | KCNK9 block conf 37% | Kir2-1 spec inactive | HEK293 Tl ctr 48% | KCNK3 inh conf 121 | KCNK3 uninduced 0.16
